Assay outcomes deposited in PubChem BioAssay by several laboratories.
SENP1 inh: SENP1 (human) catalytic domain inhibition. 0.21% of 360,000 active. inhibition, % at 10 µM. recombinant SENP1 catalytic domain, CyPet-SUMO1-YPet FRET cleavage;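 active means inhibition at least 30% at 10 µM, raw YFP signal under a set limit, fluorescence ratio 0.5 to 1.5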;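 further: 0% = enzyme with DMSO and 100% = no enzyme wells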
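Assay system: hSENP1 catalytic domain, recombinant. Amount: SENP1 enzyme, 20 pM final. Schedule: 50 min reaction, RT, dark. Technique: FRET, CFP and YFP emission. Control set: no-enzyme wells low, DMSO-plus-enzyme wells high control.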
Myeloid diff MLP: myeloid differentiation induction; ER-HoxA9 myeloid progenitors, lysozyme-GFP differentiation, flow cytometry; 1% of 360,000 active; calls only at 10 µM;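 active means normalized GFP-positive differentiation at or above the plate's own cutoff, the solvent-only control mean plus 3 SD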;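 further: cells exposed to compound for four days before flow analysis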
VLA-4 inh: inhibition in a human VLA-4 binding assay; VLA-4 expressing cells, ligand binding flow cytometry; 0.2% of 330,000 active; P13612; inhibition, % (about 7 µM as worked out from the volumes in the protocol); AID 2557; in the data active means inhibition above about 50%
Platelet DG rel: modulates dense granule release in human platelets. human platelet-rich plasma, SFLLRN dense granule ATP release, luminescence. inhibition, %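 (compounds screened at 7.5 µM in platelet-rich plasma)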. 0.22% of 300,000 active. AID 1663;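 active means mean replicate score, as percent of positive control, at or above 50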
Myeloid diff: promotes myeloid progenitor differentiation; AID 651706; ER-HoxA9 myeloid progenitors, GFP/Mac1 double-positive flow; shares compounds with Myeloid diff MLP; calls only; 2% of 2,300 active;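 active means share of green or green-and-red cells above 9 and 9% in run 1 or 4 and 3% in run 2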
GFP autofluor: flagged as fluorescent in myeloid differentiation counter-screen. shares compounds with Myeloid diff MLP. ER-HoxA9 myeloid progenitors, no estrogen, GFP autofluorescence flow cytometry; vehicle wells 0%, positive control 100%. fluorescence response, % (concentration not given with the values). 7.4% of 2,300 active;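 active means over 5% cells positive for green fluorescent reporter, or over 2% positive for both it and APC stain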;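 further: range taken on the double positive population between DMSO and positive control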
The depositor's hits bear a star; i = inactive; ? = inconclusive; . = not tested or not shown; + = active, no number. In the library only some 1.5% were active in any assay of this set; here they are far more common.

SMILES	SENP1 inh	Myeloid diff MLP	VLA-4 inh	Platelet DG rel	Myeloid diff	GFP autofluor
O=C(Nc1ccc(N2CCOCC2)cc1)c1ccc([N+](=O)[O-])o1	1	+	9	26	i	0
O=C(O)CCNC(=O)/C(=C\C=C\c1ccccc1)NC(=O)c1ccccc1	-11	i	.	3	i	1
c1ccc(COc2ccc(OCCn3cncn3)cc2)cc1	-11	i	-4	4	i	0
CCCCCNc1nc2sc3c(c2c(=O)n1-c1cccc(Cl)c1)CCN(C)C3	-40	+	-6	.	i	1
Cc1cc(=O)oc2c(C)c(OC(C)C(=O)NCCN3CCOCC3)ccc12 (stereo not given)	2	i	31	-6	.	.
O=C1S/C(=C\c2ccc(N3CCOCC3)o2)C(=O)N1Cc1c(F)cccc1Cl	-21	i	-81	-11	.	.
CCCCCc1ccnc(CC(=O)c2ccc(OC)cc2)c1	1	i	.	.	.	.
CC1CC(C)CN(CCCNC(=O)CCC(=O)N2CCOc3ccccc32)C1 (stereo not given)	0	i	-5	6	i	0
Cc1ccc(Cl)cc1N1CCN(C(=O)C2CCC(=O)N(C3CCCCCC3)C2)CC1 (stereo not given)	0	+	-3	19	i	1
O=Cc1cccn1-c1ccc(O)cc1	0	i	9	-2	.	.
N#Cc1c(-c2ccc(C(F)(F)F)cc2)cc(-c2ccccc2)[nH]c1=S	1	+	14	-4	i	0
COC(=O)c1sc(NC(=O)c2ccco2)nc1C	2	i	8	3	.	.
CC(=O)c1c(C)[nH]c(C(=O)OCC(=O)NCCC2=CCCCC2)c1C	0	i	23	3	.	.
CCOC(=O)c1ccc(NC(=O)C(CC)(CC)C(=O)OCC)cc1	1	i	0	-3	i	0
COC(=O)Cn1c(=O)c(=O)n(CC(=O)OC)c2ccccc21	3	i	5	-1	.	.
O=C(O)c1cccc(-n2c(/C=C/c3ccccc3)nc3ccccc3c2=O)c1	3	i	i	-4	.	.
O=c1oc2c3c4c(cc2c(C(F)(F)F)c1CCN1CCOCC1)CCCN4CCC3	-25	+	-151	1	i	0
O=C(NCN1CCOCC1)c1cnccn1	-1	.	-6	-5	.	.
CC1(C)O[C@H]2CC(=O)OC[C@]23[C@H]2CC[C@@]4(C)[C@H](c5ccoc5)OC(=O)[C@H]5O[C@]54[C@]2(C)[C@@H](O)C[C@@H]13	2	i	0	.	.	.
O=C1c2ccccc2-c2nnc(-c3ccccc3)cc21	1	i	10	24	.	.
CC1CCN(CCCNC(=O)C2CCC(CNS(=O)(=O)c3ccccc3)CC2)CC1 (stereo not given)	1	?	12	-2	.	.
Cc1ccc2nc(/C(C#N)=C\c3ccc(N4CCOCC4)o3)[nH]c2c1	-18	+	-194	4	i	29*
CC(C)C(=O)Nc1cccc(C(=O)Nc2ccc(S(=O)(=O)N3CCOCC3)cc2)c1	0	i	6	2	.	.
Oc1ccc(N2CCN(c3nnnn3-c3ccccc3)CC2)cc1	2	+	9	-1	i	0
Cc1cc2nc(/C(C#N)=C\c3ccc(-c4ccccc4C(=O)O)o3)[nH]c2cc1C	-25	i	-19	-11	i	3
SMILES	SENP1 inh	Myeloid diff MLP	VLA-4 inh	Platelet DG rel	Myeloid diff	GFP autofluor
CCN(CC)CCN(C(=O)c1ccc(N2C(=O)CCC2=O)cc1)c1nc2cc3c(cc2s1)OCCO3	0	+	3	9	i	0
CC(C)(C)C(=O)Nc1cc(NC(=O)C(C)(C)C)cc(C(=O)NNC(=O)c2ccncc2)c1	2	+	8	1	i	0
CCc1ccc(-c2cc(C)no2)cc1S(=O)(=O)N1CCN(C(=O)c2ccco2)CC1	0	?	7	-22	.	.
COc1ccc2c(c1OC)C(=O)N(c1ccc3c(c1)CCC3)C2=O	-9	i	-7	-7	i	0
COc1ccc(-c2csc3ncn(-c4ccccc4)c(=O)c23)cc1OC	1	i	15	1	.	.
CC(=O)N1CCCc2cc(S(=O)(=O)N3CCCC(C(=O)Nc4ccccc4C)C3)ccc21 (stereo not given)	0	i	-2	-2	.	.
CCOC(=O)c1c(S(=O)(=O)NCc2ccco2)c(C)n(C)c1C	0	i	13	16	.	.
O=C(O)c1ccc(-n2cccc2/C=C2/NC(=O)N(c3ccccc3)C2=O)cc1	-21	i	-19	2	.	.
O=C1CC(NS(=O)(=O)c2cccnc2)CN1c1ccccc1 (stereo not given)	1	.	-12	-2	.	.
CN(c1ccccc1)S(=O)(=O)c1cccc(Cl)c1Cl	4	i	-4	5	.	.
